Assay [1] deals with T1, Sulfonylurea receptors; K-ATP channels (Homo sapiens, UniProt O60706+Q09428+Q14654+Q15842). Put plainly: (§1) Evaluated for K-ATP activity in terms of change in membrane potential through guinea pig bladder assay. It counts as functional, Cavia porcellus. To be noted: target entry is the homologue from another species.
In assay [2] the target is T1, Sulfonylurea receptors; K-ATP channels. Put plainly: Evaluated for K-ATP activity in terms of stable twitch response through field-stimulated landrace pig detrusor assay. It is filed as functional, Sus scrofa. To be noted: target entry is the homologue from another species.
The target in assay [3] is Sulfonylurea receptors; K-ATP channels (UniProt Q14654+O60706+Q09428+Q15842). Described as §1. It is filed as functional, Cavia porcellus. The conditions noted are these: target entry is the homologue from another species.
Chain of Sulfonylurea receptors; K-ATP channels (UniProt Q14654+O60706+Q09428+Q15842) (Q14654 whole entry): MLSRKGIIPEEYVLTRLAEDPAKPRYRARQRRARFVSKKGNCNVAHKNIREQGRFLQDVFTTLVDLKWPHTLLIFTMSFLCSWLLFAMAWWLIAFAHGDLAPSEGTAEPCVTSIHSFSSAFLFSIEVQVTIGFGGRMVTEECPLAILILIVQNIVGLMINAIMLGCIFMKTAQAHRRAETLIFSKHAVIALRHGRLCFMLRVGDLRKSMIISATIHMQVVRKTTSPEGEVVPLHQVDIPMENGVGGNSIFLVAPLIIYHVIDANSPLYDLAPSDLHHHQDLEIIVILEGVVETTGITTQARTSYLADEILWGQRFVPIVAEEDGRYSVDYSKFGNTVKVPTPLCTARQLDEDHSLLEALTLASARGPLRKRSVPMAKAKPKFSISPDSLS
Chain of Sulfonylurea receptors; K-ATP channels (UniProt Q14654+O60706+Q09428+Q15842) (O60706 whole entry): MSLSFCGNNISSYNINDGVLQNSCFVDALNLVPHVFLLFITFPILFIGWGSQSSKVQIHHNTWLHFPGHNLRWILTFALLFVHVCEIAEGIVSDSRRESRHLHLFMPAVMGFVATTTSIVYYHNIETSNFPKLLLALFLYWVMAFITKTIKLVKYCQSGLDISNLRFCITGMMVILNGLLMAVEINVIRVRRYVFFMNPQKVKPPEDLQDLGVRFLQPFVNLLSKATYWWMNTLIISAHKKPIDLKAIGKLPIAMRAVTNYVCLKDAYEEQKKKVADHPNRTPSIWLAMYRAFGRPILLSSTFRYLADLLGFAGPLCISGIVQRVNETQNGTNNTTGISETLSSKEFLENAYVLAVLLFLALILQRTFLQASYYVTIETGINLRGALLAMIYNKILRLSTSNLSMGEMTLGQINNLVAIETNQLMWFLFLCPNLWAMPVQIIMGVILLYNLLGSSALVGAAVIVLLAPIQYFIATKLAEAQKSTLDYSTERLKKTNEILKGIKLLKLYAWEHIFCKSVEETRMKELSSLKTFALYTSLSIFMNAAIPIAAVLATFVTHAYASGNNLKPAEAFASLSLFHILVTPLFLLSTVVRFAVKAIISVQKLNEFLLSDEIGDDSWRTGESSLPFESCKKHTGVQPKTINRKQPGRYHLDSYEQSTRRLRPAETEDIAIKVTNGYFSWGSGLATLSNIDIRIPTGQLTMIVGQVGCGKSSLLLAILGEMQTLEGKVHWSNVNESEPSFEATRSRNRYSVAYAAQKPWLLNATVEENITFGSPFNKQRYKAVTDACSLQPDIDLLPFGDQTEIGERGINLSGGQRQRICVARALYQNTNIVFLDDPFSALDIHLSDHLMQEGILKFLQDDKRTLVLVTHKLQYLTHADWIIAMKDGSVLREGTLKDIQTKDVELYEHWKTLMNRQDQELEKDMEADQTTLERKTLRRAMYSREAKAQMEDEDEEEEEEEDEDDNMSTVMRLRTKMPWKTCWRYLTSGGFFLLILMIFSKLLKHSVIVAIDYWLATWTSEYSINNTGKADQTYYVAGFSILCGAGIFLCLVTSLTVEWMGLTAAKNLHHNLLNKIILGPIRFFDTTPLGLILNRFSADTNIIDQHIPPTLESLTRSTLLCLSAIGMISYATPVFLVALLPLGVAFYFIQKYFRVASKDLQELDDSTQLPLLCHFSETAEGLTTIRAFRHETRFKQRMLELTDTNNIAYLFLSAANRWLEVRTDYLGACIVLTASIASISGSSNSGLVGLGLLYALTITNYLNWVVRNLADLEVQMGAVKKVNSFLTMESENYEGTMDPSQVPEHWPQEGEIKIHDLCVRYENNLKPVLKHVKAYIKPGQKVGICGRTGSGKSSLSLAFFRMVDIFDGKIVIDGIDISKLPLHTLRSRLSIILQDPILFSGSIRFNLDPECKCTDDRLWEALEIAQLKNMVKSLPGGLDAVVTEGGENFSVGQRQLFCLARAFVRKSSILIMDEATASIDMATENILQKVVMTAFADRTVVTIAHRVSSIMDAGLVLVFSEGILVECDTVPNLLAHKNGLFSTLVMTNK
Chain of Sulfonylurea receptors; K-ATP channels (UniProt Q14654+O60706+Q09428+Q15842) (Q09428 whole entry): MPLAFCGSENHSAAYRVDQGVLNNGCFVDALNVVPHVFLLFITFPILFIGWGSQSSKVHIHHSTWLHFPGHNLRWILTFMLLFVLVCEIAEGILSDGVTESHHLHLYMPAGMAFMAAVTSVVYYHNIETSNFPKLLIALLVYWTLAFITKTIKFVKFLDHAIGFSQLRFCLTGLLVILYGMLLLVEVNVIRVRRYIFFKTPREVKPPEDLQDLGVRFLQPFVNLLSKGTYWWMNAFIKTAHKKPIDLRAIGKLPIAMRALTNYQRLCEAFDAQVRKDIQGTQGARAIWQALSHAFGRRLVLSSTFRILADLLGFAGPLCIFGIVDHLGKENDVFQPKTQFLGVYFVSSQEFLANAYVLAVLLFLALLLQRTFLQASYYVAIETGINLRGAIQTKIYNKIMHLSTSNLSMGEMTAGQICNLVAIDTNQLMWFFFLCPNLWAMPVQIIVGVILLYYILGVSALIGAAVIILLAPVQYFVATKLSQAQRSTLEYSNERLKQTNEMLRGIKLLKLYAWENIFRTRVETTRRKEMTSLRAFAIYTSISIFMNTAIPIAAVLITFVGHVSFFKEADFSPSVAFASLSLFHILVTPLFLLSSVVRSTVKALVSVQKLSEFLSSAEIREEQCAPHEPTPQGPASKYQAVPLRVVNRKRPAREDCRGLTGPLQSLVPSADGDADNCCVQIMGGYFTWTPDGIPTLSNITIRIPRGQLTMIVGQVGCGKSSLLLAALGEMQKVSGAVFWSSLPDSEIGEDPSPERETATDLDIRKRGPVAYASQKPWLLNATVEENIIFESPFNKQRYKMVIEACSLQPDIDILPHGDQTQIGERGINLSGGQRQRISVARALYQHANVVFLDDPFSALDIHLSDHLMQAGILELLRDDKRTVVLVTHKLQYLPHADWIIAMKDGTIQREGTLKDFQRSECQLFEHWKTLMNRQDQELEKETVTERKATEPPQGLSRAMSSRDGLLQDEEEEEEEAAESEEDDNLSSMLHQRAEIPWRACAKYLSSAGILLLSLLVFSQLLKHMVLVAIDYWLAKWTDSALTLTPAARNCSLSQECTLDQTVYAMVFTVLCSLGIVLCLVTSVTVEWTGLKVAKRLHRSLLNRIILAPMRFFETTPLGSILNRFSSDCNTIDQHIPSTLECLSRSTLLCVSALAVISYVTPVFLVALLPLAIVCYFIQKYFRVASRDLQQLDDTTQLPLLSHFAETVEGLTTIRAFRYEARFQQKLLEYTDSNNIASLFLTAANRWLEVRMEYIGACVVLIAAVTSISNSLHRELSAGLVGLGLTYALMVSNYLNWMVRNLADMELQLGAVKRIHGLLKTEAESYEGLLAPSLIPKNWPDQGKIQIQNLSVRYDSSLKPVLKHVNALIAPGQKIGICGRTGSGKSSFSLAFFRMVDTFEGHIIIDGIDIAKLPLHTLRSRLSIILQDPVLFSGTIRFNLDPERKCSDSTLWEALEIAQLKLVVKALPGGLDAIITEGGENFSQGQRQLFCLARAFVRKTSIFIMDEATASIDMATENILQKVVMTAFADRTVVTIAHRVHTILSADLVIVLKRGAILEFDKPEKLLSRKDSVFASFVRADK
Chain of Sulfonylurea receptors; K-ATP channels (UniProt Q14654+O60706+Q09428+Q15842) (Q15842 whole entry): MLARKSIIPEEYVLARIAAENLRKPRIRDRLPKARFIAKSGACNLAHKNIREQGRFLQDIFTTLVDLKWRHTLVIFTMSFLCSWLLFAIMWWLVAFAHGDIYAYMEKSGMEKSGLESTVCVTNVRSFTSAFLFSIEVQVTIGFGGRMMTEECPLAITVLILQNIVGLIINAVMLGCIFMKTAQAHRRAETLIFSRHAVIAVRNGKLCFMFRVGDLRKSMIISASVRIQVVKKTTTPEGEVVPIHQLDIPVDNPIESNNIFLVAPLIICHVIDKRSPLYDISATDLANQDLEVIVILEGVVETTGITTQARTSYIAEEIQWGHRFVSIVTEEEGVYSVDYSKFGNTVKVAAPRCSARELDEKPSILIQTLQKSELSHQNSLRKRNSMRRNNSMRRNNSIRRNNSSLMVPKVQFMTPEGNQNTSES
Assay [4] is described as follows: Selectivity expressed as the ratio of pEC50 (SLPD) and pEC50 (FSLPD). It is filed as functional.
Assay [5] addresses T1, Sulfonylurea receptors; K-ATP channels. Put plainly: Evaluated for K-ATP activity as in vitro bladder relaxation in spontaneous Landrace pig detrusor strips (SLPD). It counts as functional, Sus scrofa. The conditions noted are these: target entry is the homologue from another species. The method, boiled down:
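Bladder strips taken near the trigonal region of Landrace pig bladder, contracting spontaneously (myogenic, no cholinergic component). Test agents added at increasing concentrations; the read-out is the reduction in area under the contraction curve.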

This note sets out measurements from ChEMBL document CHEMBL1148324 (J Med Chem, 2004).

Structures are written as SMILES.

Consider `CC(=O)C1=C(C)NC2=C(C1c1ccc(F)c(Br)c1)S(=O)(=O)CCC2` (stereo not drawn), for which the values for the EC50 in assay [1] and in assay [2] were 214 nM and 794 nM, respectively.
The like results for `O=C1CCCC2=C1[C@H](c1ccc(C(F)(F)F)c(Br)c1)C1=C(CCS1(=O)=O)N2` were, in that order, 219 nM and 9550 nM.
For `O=C1CCC2=C1[C@H](c1ccc(F)c(Br)c1)C1=C(CCCS1(=O)=O)N2`, in that order: 14800 nM and 26300 nM.
In assay [1], `O=C1CCCC2=C1[C@H](c1ccc3nsnc3c1)C1=C(CCS1(=O)=O)N2` gave an EC50 of 2400 nM.
Turning to `O=C1CCC2=C1[C@@H](c1ccc(F)c(Br)c1)C1=C(CCCS1(=O)=O)N2`, the EC50 is 52.5 nM in assay [1] and 282 nM in assay [2].
In turn, `O=C1CCCC2=C1C(c1ccc(F)c(Br)c1)C1=C(CCCCS1(=O)=O)N2` (stereo not drawn) showed an EC50 in assay [1] of 3310 nM.
As to `O=C1CCC2=C1[C@@H](c1ccc(F)c(Br)c1)C1=C(CCS1(=O)=O)N2`, the concentration giving a half-maximal response (EC50) in assay [1] was 33.1 nM; in assay [2] it was 30.9 nM.
Regarding `O=C1CCC2=C1C(c1ccc([N+](=O)[O-])s1)C1=C(CCS1(=O)=O)N2` (stereo not drawn), in assay [3], the Log EC50 is -6.82. Also, in assay [2], the response was half-maximal at 479 nM (EC50).
With `N#Cc1cccc([C@H]2C3=C(CCCC3=O)NC3=C2S(=O)(=O)CC3)c1`, the EC50 in assay [1] was 5890 nM; in assay [2] it was 12900 nM.
`O=C1CCCC2=C1[C@H](c1ccc(Cl)c(F)c1)C1=C(CCS1(=O)=O)N2` gave an EC50 in assay [1] of 1320 nM.
For the compound `Cc1ccc([C@H]2C3=C(CCCC3=O)NC3=C2S(=O)(=O)CC3)cc1I`, the EC50 in assay [1] is 21.9 nM; in assay [2] it was 309 nM.
Take `CCOC(=O)C1=C(C)NC2=C(C1c1ccc(F)c(Br)c1)S(=O)(=O)CC2` (stereo not drawn): in assay [1], the EC50 is 501 nM.
On to `Cc1ccc([C@H]2C3=C(CCCC3=O)NC3=C2S(=O)(=O)CC3)cc1[N+](=O)[O-]`, for which the values for the EC50 in assay [1] and in assay [2] were 282 nM and 537 nM, respectively.
The like results for `O=C1CCCC2=C1[C@H](c1ccc(F)c(-c3ccco3)c1)C1=C(CCS1(=O)=O)N2` were, in that order, 214 nM and 1700 nM.
With `N#Cc1cccc(C2C3=C(CCC3=O)NC3=C2S(=O)(=O)CC3)n1` (stereo not drawn), the concentration giving a half-maximal response (EC50) in assay [1] was above 10000 nM.
As to `Cc1ccc([C@H]2C3=C(CCCC3=O)NC3=C2S(=O)(=O)CC3)cc1Br`, the concentration giving a half-maximal response (EC50) in assay [1] is 182 nM; in assay [2] it was 110 nM.
Compound `CC1(C)CC(=O)C2=C(C1)NC1=C([C@H]2c2ccc(F)c(Br)c2)S(=O)(=O)CC1` showed an EC50 in assay [1] of 7080 nM.
Same read-out and setting: the result for `CSc1cc([C@H]2C3=C(CCCC3=O)NC3=C2S(=O)(=O)CC3)ccc1F` reads 2570 nM.
With `CCc1cc(C#N)ccc1Nc1c(N[C@H](C)C(C)(C)C)c(=O)c1=O`, the Selectivity in assay [4] was determined as 6.6. Moreover, the concentration for a half-maximal effect (EC50) was 251 nM in assay [1], 676 nM in assay [2] and 102 nM in assay [5].
In the case of `O=C1CCCC2=C1[C@H](c1ccc(Cl)c(Br)c1)C1=C(CCS1(=O)=O)N2`, the EC50 is 25.7 nM in assay [1] and 724 nM in assay [2].
The like results for `O=C1CCCC2=C1[C@H](c1ccc3nonc3c1)C1=C(CCS1(=O)=O)N2` were, in that order, 214 nM and 2340 nM.
Regarding `O=C1CCCC2=C1[C@H](c1cc(Cl)c(Cl)cc1CO)C1=C(CCS1(=O)=O)N2`, it took 61700 nM to reach a half-maximal effect in assay [1] (EC50).
Same read-out and setting: the same measure for `CC(=O)c1cc([C@H]2C3=C(CCCC3=O)NC3=C2S(=O)(=O)CC3)ccc1F`: 1050 nM; for `N#Cc1cc(C2C3=C(CCC3=O)NC3=C2S(=O)(=O)CC3)ccn1` (stereo not drawn): 3160 nM.
On the same count and under the same terms, the result for `N#Cc1cc([C@H]2C3=C(CCCC3=O)NC3=C2S(=O)(=O)CC3)ccc1F` reads 468 nM.
With `O=S1(=O)CCCC2=C1C(c1ccc(F)c(Br)c1)C1=C(CCCS1(=O)=O)N2`, the EC50 in assay [1] is 3160 nM; in assay [2] it was 11700 nM.
Take `O=C1CCCC2=C1[C@H](c1ccc(F)c(-c3cccs3)c1)C1=C(CCS1(=O)=O)N2`: in assay [1], the concentration for a half-maximal effect (EC50) is above 10000 nM.
Same read-out and setting: the same measure for `O=C1CCCC2=C1[C@H](c1ccc(F)c(-c3ccccc3)c1)C1=C(CCS1(=O)=O)N2`: 12000 nM; for `CC1(C)CC(=O)C2=C(C1)NC1=C([C@@H]2c2ccc(F)c(Br)c2)S(=O)(=O)CC1`: 17800 nM.
For `O=C1CCC2=C1C(c1ccc(F)c(Br)c1)C1=C(CCCCS1(=O)=O)N2` (stereo not drawn), the EC50 in assay [1] is 2240 nM; in assay [2] it was 11700 nM.
`O=S1(=O)CCC2=C1C(c1ccc(F)c(Br)c1)C1=C(CCS1(=O)=O)N2`: the EC50 is 339 nM in assay [1] and 269 nM in assay [2].
`CCOC(=O)C1=C(C(F)(F)F)NC2=C(C1c1ccc(F)c(Br)c1)S(=O)(=O)CC2` (stereo not drawn) had a concentration for a half-maximal effect (EC50) in assay [1] above 10000 nM.
For `CC1(C)CCC(=O)C2=C1NC1=C([C@@H]2c2ccc(F)c(Br)c2)S(=O)(=O)CC1`, the 50% effective concentration (EC50) in assay [1] is above 10000 nM.
In assay [2], `N#Cc1cccc(C2C3=C(CCCC3=O)NC3=C2C(=O)CCC3)c1` had an EC50 of 9770 nM.
With `CC1(C)CCC(=O)C2=C1NC1=C([C@H]2c2ccc(F)c(Br)c2)S(=O)(=O)CC1`, the figures for the EC50 in assay [1] and in assay [2] were 631 nM and 2690 nM, respectively.
`O=C1CCC2=C1C(c1ccc(Br)s1)C1=C(CCS1(=O)=O)N2` (stereo not drawn) gave an EC50 in assay [1] of 1860 nM.
On to `CC1(C)CCC2=C(C1=O)[C@@H](c1ccc(F)c(Br)c1)C1=C(CCS1(=O)=O)N2`, for which the results for the EC50 in assay [1] and in assay [2] were 107 nM and 977 nM, respectively.
In the case of `O=C1CCC2=C1C(c1csc([N+](=O)[O-])c1)C1=C(CCS1(=O)=O)N2` (stereo not drawn), the EC50 in assay [1] was 240 nM; in assay [2] it was 661 nM.
In assay [1], `O=C1CCCC2=C1[C@H](c1ccc(F)c(F)c1)C1=C(CCS1(=O)=O)N2` had an EC50 of 2040 nM.
On to `O=C1CCCC2=C1[C@H](c1ccc(F)c(I)c1)C1=C(CCS1(=O)=O)N2`, for which the concentration giving a half-maximal response (EC50) in assay [1] was 28.2 nM; in assay [2], 447 nM.
In assay [1], `COC(=O)C1=C(C)NC2=C(C1c1ccc(F)c(Br)c1)S(=O)(=O)CC2` (stereo not drawn) showed a half-maximal effective concentration (EC50) of 53.7 nM.
On to `O=C1CCCC2=C1[C@H](c1ccc(F)c(C(F)(F)F)c1)C1=C(CCS1(=O)=O)N2`, for which the EC50 is 155 nM in assay [1] and 977 nM in assay [2].
The compound `O=C1CCCC2=C1[C@H](c1ccc(F)c(-c3cccnc3)c1)C1=C(CCS1(=O)=O)N2` gave an EC50 in assay [1] above 10000 nM.
For the compound `O=C1CCCC2=C1[C@H](c1ccc(Br)c(Br)c1)C1=C(CCS1(=O)=O)N2`, the 50% effective concentration (EC50) in assay [1] is 55 nM; in assay [2] it was 537 nM.
The like results for `O=C1CCCC2=C1[C@H](c1cc(Br)ccc1O)C1=C(CCS1(=O)=O)N2` were, in that order, 575 nM and 20400 nM.
As to `O=C1CCCC2=C1[C@H](c1ccc(Br)cc1)C1=C(CCS1(=O)=O)N2`, in assay [1], the concentration giving a half-maximal response (EC50) was above 10000 nM.
Regarding `O=C1CCCC2=C1[C@H](c1cc(Br)c(F)cc1O)C1=C(CCS1(=O)=O)N2`, the concentration for a half-maximal effect (EC50) was 209 nM in assay [1] and 676 nM in assay [2].
Regarding `Cc1cc([C@H]2C3=C(CCCC3=O)NC3=C2S(=O)(=O)CC3)ccc1F`, a half-maximal effect in assay [1] (EC50) was put at 2820 nM.
On the same count and under the same terms, the result for `CC1=C(C#N)C(c2ccc(F)c(Br)c2)C2=C(CCS2(=O)=O)N1` (stereo not drawn) reads 27.5 nM; that for `Cc1ccc([C@H]2C3=C(CCCC3=O)NC3=C2S(=O)(=O)CC3)cc1S(C)(=O)=O`, above 10000 nM.
As for `C=Cc1cc([C@H]2C3=C(CCCC3=O)NC3=C2S(=O)(=O)CC3)ccc1F`, the EC50 in assay [1] is 1350 nM; in assay [2], 2450 nM.
The like results for `O=C1CCCC2=C1C(c1ccc(F)c(Br)c1)C1=C(CCCS1(=O)=O)N2` (single isomer, unassigned; (+)) were, in that order, 1200 nM and 6760 nM.
In turn, `O=C1CCC2=C1C(c1cncc([N+](=O)[O-])c1)C1=C(CCS1(=O)=O)N2` (stereo not drawn) showed an EC50 in assay [1] above 10000 nM.
Still for that read-out and setting: the same measure for `O=C1CCCC2=C1[C@H](c1cccc(Br)c1)C1=C(CCS1(=O)=O)N2`: 1510 nM.
On the same count and under the same terms, the result for `O=C1CCC2=C1C(c1cc(Br)cs1)C1=C(CCS1(=O)=O)N2` (stereo not drawn) reads 741 nM.
Turning to `CCC(C)(C)NC(=NC#N)Nc1cccnc1`, the EC50 in assay [1] is 44.7 nM; in assay [2], 85.1 nM; in assay [5] it was 21.9 nM.
Regarding `O=C1CCCC2=C1C(c1ccc(F)c(Br)c1)C1=C(CCCS1(=O)=O)N2` (stereo in doubt; 17(-)), the EC50 in assay [1] was 38 nM; in assay [2] it was 363 nM.
As for `O=C1CCCC2=C1[C@H](c1ccc(Cl)c(Cl)c1)C1=C(CCS1(=O)=O)N2`, the values for the concentration giving a half-maximal response (EC50) in assay [1] and in assay [2] were 269 nM and 331 nM, respectively.
In turn, `N#Cc1ccnc(C2C3=C(CCC3=O)NC3=C2S(=O)(=O)CC3)c1` (stereo not drawn) gave an EC50 in assay [1] above 10000 nM.
Consider `CC1=C(C(=O)O)C(c2ccc(F)c(Br)c2)C2=C(CCS2(=O)=O)N1` (stereo not drawn), for which the EC50 in assay [1] is 1820 nM; in assay [2], 8710 nM.
For `CC1(C)CCC2=C(C1=O)[C@H](c1ccc(F)c(Br)c1)C1=C(CCS1(=O)=O)N2`, in that order: 83.2 nM and 5620 nM.
Turning to `CCc1ccc([C@H]2C3=C(CCCC3=O)NC3=C2S(=O)(=O)CC3)cc1[N+](=O)[O-]`, a half-maximal effect in assay [1] (EC50) was put at 2290 nM.
As for `O=C1CCCC2=C1[C@H](c1ccc(F)c(Cl)c1)C1=C(CCS1(=O)=O)N2`, the half-maximal effective concentration (EC50) in assay [1] is 138 nM; in assay [2], 214 nM.
For `O=S1(=O)CCC2=C1C(c1ccc(F)c(Br)c1)C=C(C(F)(F)F)N2` (stereo not drawn), in that order: 447 nM and 2240 nM.
Consider `O=C1CCC2=C1[C@H](c1ccc(F)c(Br)c1)C1=C(CCS1(=O)=O)N2`, for which the EC50 in assay [1] was 575 nM; in assay [2], 339 nM.
